Reference: ChEMBL document CHEMBL1122853, “New bicyclic antidepressant agent. Synthesis and activity of napactadine and related compounds” (J Med Chem, 1985)
Activity calls are given as the source filed them. The rule behind the calls is not given here.

Experiments:
[1] = test system: Mus musculus; assay: Effective dose required to prevent reserpine ptosis in mice administered intraperitoneally; assay type: functional; settings: ip
Procedure, shortened: (§1)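 Male Swiss-Webster or Harlan ICR mice, five per dose. Drug in saline given po or ip per line. Reserpine 2.5 mg/kg ip 30 min later. Complete absence of ptosis at 45 min after reserpine scored as positive. ED50 by Litchfield-Wilcoxon or Horn method, with 95% confidence intervals.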

[2] = test system: Mus musculus; assay: (§2) Effective dose required to potentiate yohimbine hydrochloride induced lethality in mice, administered intraperitoneally; assay type: functional; settings: ip
Procedure, shortened: (§3)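 Male Swiss-Webster or Swiss ND/4 mice, 20-24 g, randomized into groups of 10 and housed five per cage. Test drug in saline given ip, with a saline control group. Yohimbine hydrochloride 20 mg/kg sc was given 30 min later, and mice were then reaggregated.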

[3] = test system: Mus musculus; assay: Effective dose required to prevent reserpine ptosis in mice, administered intraperitoneally.; assay type: functional, organism-based; procedure, shortened: as §1
[4] = test system: Mus musculus; assay: (§4) Effective dose required to prevent reserpine ptosis in mice, administered intraperitoneally; assay type: functional; settings: ip; procedure, shortened: as §1
[5] = test system: Mus musculus; assay: Effective dose required to prevent reserpine ptosis in mice, administered (po)orally; assay type: functional; procedure, shortened: as §1
[6] = test system: Mus musculus; assay: Effective dose required to prevent reserpine ptosis in mice, administered orally; NA=Not active at 100 mg/kg; assay type: functional, organism-based; set-up: dose 100 mg/kg; procedure, shortened: as §1
[7] = test system: Mus musculus; assay: Effective dose required to prevent reserpine ptosis in mice, administered orally(po); NA=Not active at 100 mg/kg; assay type: functional, organism-based; set-up: dose 100 mg/kg; procedure, shortened: as §1
[8] = Therapeutic index administered intraperitoneally in mouse; assay type: organism-based; settings: in vivo, ip, read-out: Therapeutic index
Procedure, shortened: (§5)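 Index from mouse LD50 over reserpine-ptosis ED50 by the same route. […] Deaths recorded at 1 and 24 h; Litchfield-Wilcoxon calculation.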

[9] = Therapeutic index administered perorally in mouse; assay type: organism-based; settings: in vivo, po, read-out: Therapeutic index; procedure, shortened: as §5
[10] = test system: Mus musculus; assay: Electrical shock aggression was evaluated in mice, administered intraperitoneally; NA means no aggression blockade at 46.4 mg/kg; assay type: functional, organism-based; set-up: dose 46.4 mg/kg
Procedure, shortened: (§6)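 Pairs of mice placed under an inverted 1000 cm3 beaker and shocked through the floor grid (3 mA, 3 Hz) for 2 min. Drug given ip 30 min before testing; scored all-or-none against a saline group. Fighting counted as inhibited when mean attacks fell 1.5 SD below the vehicle mean.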

[11] = Lethal dose in mouse p.o.; assay type: toxicity, organism-based; settings: in vivo, po
[12] = Lethal dose in mouse i.p.; assay type: toxicity, organism-based; settings: in vivo, ip
Procedure, shortened: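 Male Swiss-Webster albino mice, 20-24 g, in groups of five. Each group received one dose ip in saline (prepared 30 min before injection) at 10 mL/kg. Mice were held singly for about 5 h, then housed together with food and water. Deaths were counted at 1 and 24 h. LD50 by Litchfield-Wilcoxon.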

[13] = test system: Mus musculus; assay: Effective dose required to prevent reserpine ptosis in mice, administered orally; assay type: functional; settings: po; procedure, shortened: as §1
[14] = test system: Mus musculus; assay: Effective dose required to potentiate yohimbine hydrochloride induced lethality in mice, administered intraperitoneally; NA=Not active; assay type: functional, organism-based
Procedure, shortened: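 Male Swiss-Webster or Swiss ND/4 mice, 20-24 g, randomized into groups of 10 and aggregated five per cage. Test drug in saline given ip, with a saline control group. Yohimbine HCl (20 mg/kg, sc) injected 30 min later, then mice reaggregated.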

[15] = test system: Mus musculus; assay: Effective dose against yohimbine hydrochloride induced lethality in mice, administered intraperitoneally; assay type: functional; settings: ip; procedure, shortened: as §3
[16] = test system: Mus musculus; assay: Effective dose required to prevent reserpine ptosis in mice, administered intraperitoneally; NA=Not active at 100 mg/kg; assay type: functional, organism-based; set-up: dose 100 mg/kg; procedure, shortened: as §1
[17] = test system: Mus musculus; assay: as §4; assay type: functional; settings: ip; procedure, shortened: as §1; remark: listed apart in the source
[18] = Therapeutic index after administered intraperitoneally in mouse; assay type: organism-based; settings: in vivo, ip, read-out: Therapeutic index; procedure, shortened: as §5
[19] = test system: Mus musculus; assay: Compound (administered intraperitoneally) was tested for yohimbine lethality potentiation; assay type: functional; settings: ip; procedure, shortened: as §3
[20] = test system: Mus musculus; assay: Effective dose required to prevent reserpine ptosis in mice administered intraperitoneally; NA=Not active; assay type: functional, organism-based; procedure, shortened: as §1
[21] = test system: Mus musculus; assay: Electrical shock aggression was evaluated in mice, administered intraperitoneally; assay type: functional; settings: ip; procedure, shortened: as §6
[22] = test system: Mus musculus; assay: as §2; assay type: organism-based; settings: in vivo, ip; procedure, shortened: as §3
[23] = test system: Mus musculus; assay: Effective dose required to prevent reserpine ptosis in mice administered po; assay type: functional; procedure, shortened: as §1
[24] = test system: Mus musculus; assay: Effective dose required to prevent reserpine ptosis in mice, administered orally(po); assay type: functional; procedure, shortened: as §1
[25] = test system: Mus musculus; assay: Effective dose required to prevent reserpine ptosis in mice, administered orally (po); assay type: functional; procedure, shortened: as §1
[26] = test system: Mus musculus; assay: Effective dose required to prevent reserpine ptosis in mice, administered po; NA=Not active; assay type: functional, organism-based; procedure, shortened: as §1

SMILES: C/N=C(/COc1ccccc1)NC.Cl
- ED50 [1]: 1.1 mg/kg
- ED50 [2]: 2.2 mg/kg

SMILES: C/N=C(/Cc1ccc(OC)c(OC)c1)NC
- ED50 [3]: inactive

SMILES: C/N=C(/COc1ccc(Cl)cc1Cl)NC.Cl
- ED50 [4]: 7.5 mg/kg

SMILES: CC1CN(C(=N)Cc2ccc3ccccc3c2)CC(C)O1.Cl (configuration not stated)
- ED50 [5]: 28.7 mg/kg

SMILES: Cc1ccc(C/N=C(/N)Cc2ccc3ccccc3c2)c(C)c1
- ED50 [6]: inactive

SMILES: N=C(Cc1ccc2ccccc2c1Cl)N1CCN(Cc2ccccc2)CC1
- ED50 [7]: inactive

SMILES: C/N=C(/Cc1ccc(-c2ccccc2)cc1)NC
- ED50 [3]: inactive

SMILES: CC/N=C(/Cc1cccc(C(F)(F)F)c1)NCC.Cl
- ED50 [4]: 5.1 mg/kg
- ED50 [2]: 12.8 mg/kg

SMILES: Cl.N=C(Cc1ccc2ccccc2c1)N1CCCC1
- ED50 [5]: 11 mg/kg

SMILES: CC/N=C(/Cc1ccc(Cl)c(Cl)c1)NCC.Cl
- ED50 [4]: 9.3 mg/kg
- selectivity ratio [8]: 3
- selectivity ratio [9]: 7
- ED50 [10]: inactive
- LD50 [11]: 90 mg/kg
- ED50 [5]: 12.6 mg/kg
- LD50 [12]: 31.6 mg/kg
- ED50 [2]: 6 mg/kg

SMILES: Cl.N=C(Cc1ccc2ccccc2c1)N1CCC(N2CCCCC2)CC1
- ED50 [5]: 40.8 mg/kg

SMILES: C/N=C(/Cc1ccc2cc(C)ccc2c1)NC.Cl
- ED50 [4]: 19.6 mg/kg
- ED50 [13]: 31.6 mg/kg
- ED50 [14]: inactive

SMILES: CC/N=C(/Cc1ccc2ccccc2c1Cl)NCC.Cl
- ED50 [13]: 41 mg/kg
- ED50 [15]: 41 mg/kg
- ED50 [16]: inactive

SMILES: N=C(Cc1ccc2ccccc2c1Cl)N1CCN(C(c2ccccc2)c2ccccc2)CC1
- ED50 [7]: inactive

SMILES: CC/N=C(/Cc1cccc(C)c1)NCC
- ED50 [3]: inactive

SMILES: Cl.N=C(Cc1ccc2ccccc2c1)N1CCC(c2ccccc2)CC1
- ED50 [13]: 14.7 mg/kg

SMILES: COc1ccc2cc(CC(=N)N3CCC(c4ccccc4)CC3)ccc2c1
- ED50 [7]: inactive

SMILES: Cl.N=C(Cc1ccc2ccccc2c1)N1CCOCC1
- ED50 [5]: 17.1 mg/kg

SMILES: C/N=C(\NC)c1ccc(Cl)c(Cl)c1.Cl
- ED50 [4]: 9.3 mg/kg
- ED50 [17]: 9.3 mg/kg
- selectivity ratio [18]: 6
- selectivity ratio [9]: 20
- ED50 [10]: inactive
- LD50 [11]: 215 mg/kg
- ED50 [5]: 10.8 mg/kg
- LD50 [12]: 60 mg/kg
- ED50 [19]: 2.4 mg/kg
- ED50 [2]: 2.4 mg/kg

SMILES: CN1CCN(C(=N)Cc2ccc3ccccc3c2)CC1.Cl
- ED50 [5]: 14.7 mg/kg

SMILES: CC/N=C(/Cc1ccc(Br)cc1)NCC.Cl
- ED50 [4]: 2.8 mg/kg
- ED50 [2]: 2.7 mg/kg

SMILES: Cl.N=C(Cc1ccc2ccccc2c1Cl)N1CCCC1
- ED50 [13]: 2.9 mg/kg

SMILES: CC/N=C(/Cc1cccc2ccccc12)NCC
- ED50 [3]: inactive

SMILES: CN(CCO)C(=N)Cc1ccc2ccccc2c1.Cl
- ED50 [5]: 19.6 mg/kg

SMILES: C/N=C(/Cc1ccc2ccccc2c1O)NC.Cl
- ED50 [5]: 26.1 mg/kg

SMILES: CC/N=C(/Cc1c(Cl)ccc(Cl)c1Cl)NCC
- ED50 [3]: inactive

SMILES: Cl.N=C(Cc1ccc2ccccc2c1)N1CCCCC1
- ED50 [13]: 11 mg/kg

SMILES: CCC/N=C(/COc1ccccc1)NCCC
- ED50 [20]: inactive

SMILES: CC/N=C(/COc1ccc(Cl)c(Cl)c1)NCC.Cl
- ED50 [4]: 3.3 mg/kg
- ED50 [2]: 3.5 mg/kg

SMILES: CC/N=C(/Cc1ccc(Cl)cc1Cl)NCC
- ED50 [3]: inactive

SMILES: C/N=C(/Cc1ccc(Cl)cc1)NC.Cl
- ED50 [21]: 43 mg/kg
- ED50 [4]: 2.3 mg/kg
- selectivity ratio [8]: 30
- ED50 [22]: 15 mg/kg
- selectivity ratio [9]: 127
- ED50 [23]: 3.4 mg/kg
- LD50 [11]: 430 mg/kg
- LD50 [12]: 69.4 mg/kg

SMILES: CNC(=N)Cc1ccc2ccccc2c1.Cc1ccc(S(=O)(=O)O)cc1.Cl
- ED50 [24]: 22.5 mg/kg

SMILES: C/N=C(\NC)c1ccc(Cl)cc1.Cl
- ED50 [4]: 6.8 mg/kg
- selectivity ratio [8]: 16
- selectivity ratio [9]: 32
- LD50 [11]: 200 mg/kg
- ED50 [25]: 6.2 mg/kg
- LD50 [12]: 108 mg/kg
- ED50 [2]: 6 mg/kg

SMILES: C/N=C(/Cc1cc2ccccc2cc1C)NC
- ED50 [3]: inactive
- ED50 [26]: inactive
